According to PMC2854536 (Clinical cancer research : an official journal of the …, 2009):

Columns and labels:
[1] = system: bFGF-induced angiogenesis; experiment: Matrigel plug assay; type: in vivo, nude mice; details: Matrigel plug with bFGF (Fig. 3C bottom)
[2] = system: CD95; experiment: Immunohistochemistry of Matrigel plug vasculature, CD95; type: in vivo, nude mice; details: Matrigel plugs with bFGF (Fig. 6A)
[3] = system: endothelial cells; experiment: Cytotoxicity in a 4-hour assay; type: cell-based, Human; details: P14 at concentrations above 10 nM, data not shown
[4] = system: bFGF/VEGF-induced angiogenesis; experiment: Directed In Vivo Angiogenesis Assay; parameters: species or system nude mice
In short: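 Angioreactors filled with basement membrane extract holding bFGF/VEGF mix plus test peptide, or peptide alone, implanted subcutaneously in both flanks of nude mice, four per animal. PEDF 20 nM and 34-mer 100 nM served as controls. Recovered cells were FITC-lectin labelled and fluorescence read as relative EC invasion. Three independent experiments, normalised to negative control, averaged.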

[5] = system: HMVEC cells; experiment: Endothelial cell apoptosis, TUNEL assay; type: cell-based, Human; details: overnight, 0.2% FBS, no bFGF, PEDF 10 nM, 34-mer 100 nM (Fig. 2C)
In short: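 Confluent HMVECs (passages 6–9) on coverslips were treated overnight with test peptide in MCDB131 with 0.2% FBS, with or without bFGF 20 ng/ml. PEDF 10 nM and 34-mer 100 nM were controls. TUNEL staining with propidium iodide counterstain. In 3–5 10X fields, TUNEL-positive and total PI-positive cells were counted to give % apoptotic cells.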

Molecule: 34-mer: PEDF anti-angiogenic N-terminal surface epitope, amino acid residues 24–57; parental peptide (SPPEEGSPDPDSTGALVEEEDPFFKVPVNKLAAA; UniProt P36955 24-57, looked up, fragment)
- EC apoptosis by in situ TUNEL [1]: induced significant levels of EC apoptosis
- CD95 staining of microvessels [2]: majority of the microvessels stained positive

Molecule: P14: PEDF-derived peptide, residues 43–57 of PEDF molecule, acetylated at the N-terminus and amidated at the C-terminus (Ac-EDPFFKVPVNKLAAA-NH2; UniProt P36955 43-57, looked up, fragment)
- cytotoxicity [3]: slightly cytotoxic
- angiogenic activity of the peptide alone ([4]; DIVAA, without bFGF/VEGF, P<0.05): pro-angiogenic

Molecule: P23: PEDF-derived peptide, residues 34–57, acetylated at the N-terminus and amidated at the C-terminus (Ac-DSTGALVEEEDPFFKVPVNKLAAA-NH2; UniProt P36955 34-57, looked up, fragment)
- cytotoxicity [3]: no cytotoxic activity

B1: PEDF: Pigment epithelial-derived factor, native protein, a potent angiogenesis inhibitor (protein, UniProt P36955 20-418, looked up)
Pigment epithelium-derived …: QNPASPPEEGSPDPDSTGALVEEEDPFFKVPVNKLAAAVSNFGYDLYRVRSSTSPTTNVLLSPLSVATALSALSLGAEQRTESIIHRALYYDLISSPDIHGTYKELLDTVTAPQKNLKSASRIVFEKKLRIKSSFVAPLEKSYGTRPRVLTGNPRLDLQEINNWVQAQMKGKLARSTKEIPDEISILLLGVAHFKGQWVTKFDSRKTSLEDFYLDEERTVRVPMMSDPKAVLRYGLDSDLSCKIAQLPLTGSMSIIFFLPLKVTQNLTLIEESLTSEFIHDIDRELKTVQAVLTVPKLKLSYEGEVTKSLQEMKLQSLFDSPDFSKITGKPIKLTQVEHRAGFEWNEDGAGTTPSPGLQPAHLTFPLDYHLNQPFIFVLRDTDTGALLFIGKILDPRGP
- level of vascularization reached ([4]; DIVAA with bFGF/VEGF mix, P=0.006 (PEDF) and 0.01 (P18)): to the level of BME
- effect on stress-induced apoptosis in low serum [5]: no effect
